Active and inactive are the calls of the source. The calls are words filed in the database; no cut-off is given here.
What was measured:
Escherichia coli [1] = assay: Antibacterial activity against Escherichia coli at 60 ug/mL; type: functional, organism-based
Escherichia coli [2] = assay: Inhibition of Escherichia coli biofilm formation at 60 ug/mL; type: functional
Outline: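 DsRed-express-labeled E. coli biofilms were grown 24 h at 37 C on 316 L stainless steel coupons, with furanone added to the growth medium. Imaged by confocal microscopy. Biomass, surface coverage and mean thickness were calculated from the images and expressed relative to a no-furanone control. Four replicates.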

Escherichia coli [3] = assay: Antibacterial activity against Escherichia coli RP437/pRSH103 assessed as reduction of colony forming unit at 40 ug/ml after 3 hrs; type: functional
Outline: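 Viable counts (CFU/mL) taken before and after 3 h exposure at 37 C. A parallel culture given the same amount of ethanol (0.2%) served as negative control.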

Escherichia coli [4] = assay: Antibacterial activity against Escherichia coli RP437/pRSH103 at 5 to 10 ug/ml; type: functional, organism-based
Outline: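 Toxicity followed as growth curves. OD600 of E. coli cultures was monitored over time in LB medium with tetracycline, containing a range of furanone concentrations.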

Row | SMILES | Activity (Escherichia coli [1]) | inhibition at 60 µg/mL (Escherichia coli [2]) [%] | CFU (Escherichia coli [3]) [mL⁻¹] | Activity (Escherichia coli [4])
1 | CC1=C(Br)C(Br)(C(Br)Br)OC1=O (centres undefined) | inactive | – | – | –
2 | O=C1OC(=C(Br)Br)C=C1C(Br)Br | inactive | 80 | – | –
3 | CC1=C(Br)C(C(Br)Br)OC1=O (centres undefined) | inactive | 19 | – | –
4 | CC1=CC(=O)OC1=O | inactive | – | – | –
5 | CC1=C(Br)/C(=C/Br)OC1=O | inactive | 75 | – | –
6 | COC1=CC(=O)OC1 | inactive | – | – | –
7 | CC1=CC(C)OC1=O (centres undefined) | inactive | – | – | –
8 | O=C1OC(=C(Br)Br)C=C1CBr | – | – | 390 | –
9 | CC1=CC(=C(Br)Br)OC1=O | inactive | 63 | – | –
10 | O=C1O/C(=C\Br)C(Br)=C1CBr | – | – | – | Active

Reference: ChEMBL document CHEMBL1140834, “Identifying the important structural elements of brominated furanones for inhibiting biofilm formation by Escherichia coli” (2008)
